One test deals with Somatostatin receptor. In words: Compound was tested for in vitro SRIF inhibition of GH release in rats. The class given is functional. The method in brief:
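Adult male rat anterior pituitary cells, dispersed with trypsin/DNase, cultured 4-5 days. Then 3 h at 37 °C in medium 199 with 1% BSA, GHRH(1-29)NH2 1 nM and SRIF 1 nM, with analogue at six doses (up to 10 µM, some to 100 µM), triplicate wells. GH in medium measured by double-antibody RIA. Antagonist IC50 taken from n separate dose-response curves.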

Test [1] concerns the target Somatostatin receptor type 2 (Homo sapiens, UniProt P30874). In words: Binding affinity towards cloned human somatostatin 2 (hsst) receptor. A digest of the protocol:
(§1)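 Membranes from CHO-K1 cells stably transfected with the human receptor subtype (calcium phosphate transfection, G418 selection), homogenised and washed in Tris-HCl. Separated by filtration on PEI-soaked GF/C filters; nonspecific binding with 1.0 µM SRIF.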

Test [2] has as its target Somatostatin receptor type 1 (Homo sapiens, UniProt P30872). In words: Binding affinity towards cloned human somatostatin 1 (hsst) receptor. A digest of the protocol:
as §1

In test [3] the target is Somatostatin receptor type 4 (Homo sapiens, UniProt P31391). The experiment in a line: Binding affinity towards cloned human somatostatin 4 (hsst) receptor.
Test [4] has as its target Somatostatin receptor type 3 (Homo sapiens, UniProt P32745). The experiment in a line: Binding affinity towards cloned human somatostatin 3 (hsst) receptor. The method in brief: as §1
The target of test [5] is Somatostatin receptor type 5 (Homo sapiens, UniProt P35346). In words: Binding affinity towards cloned human somatostatin 5 (hsst) receptor. The method in brief:
as §1

Positions of bridges follow the written chain, without caps; N, C: chain ends. Non-standard residues stand in square brackets, D forms with d. Residues, ends and D or L forms follow the SMILES beside them. dBip = N[C@H](Cc1ccc(-c2ccccc2)cc1)C(=O)O; dPhe(4-Cl) = N[C@H](Cc1ccc(Cl)cc1)C(=O)O; 2Nal = N[C@@H](Cc1ccc2ccccc2c1)C(=O)O; d2Nal = N[C@H](Cc1ccc2ccccc2c1)C(=O)O; 3Pal = N[C@@H](Cc1cccnc1)C(=O)O

Broadly, the IC50 is the concentration at which inhibition is half-maximal. For orientation: Ki means the dissociation constant of the complex between target and ligand, obtained from inhibition or displacement. A high value points to a looser hold on the target.

Somatostatin receptor type 3, sequence (P32745 whole entry): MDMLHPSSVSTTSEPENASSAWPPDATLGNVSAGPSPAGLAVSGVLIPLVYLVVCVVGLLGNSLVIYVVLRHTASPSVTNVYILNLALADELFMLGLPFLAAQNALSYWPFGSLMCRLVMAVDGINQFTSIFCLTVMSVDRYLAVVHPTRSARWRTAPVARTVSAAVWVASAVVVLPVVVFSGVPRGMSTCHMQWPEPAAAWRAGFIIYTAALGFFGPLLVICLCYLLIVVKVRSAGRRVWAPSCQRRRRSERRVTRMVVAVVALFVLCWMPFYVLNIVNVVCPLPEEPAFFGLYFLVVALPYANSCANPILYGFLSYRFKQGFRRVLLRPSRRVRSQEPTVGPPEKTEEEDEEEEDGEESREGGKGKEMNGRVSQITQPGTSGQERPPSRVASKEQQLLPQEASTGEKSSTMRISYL
Somatostatin receptor type 4, sequence (P31391 whole entry): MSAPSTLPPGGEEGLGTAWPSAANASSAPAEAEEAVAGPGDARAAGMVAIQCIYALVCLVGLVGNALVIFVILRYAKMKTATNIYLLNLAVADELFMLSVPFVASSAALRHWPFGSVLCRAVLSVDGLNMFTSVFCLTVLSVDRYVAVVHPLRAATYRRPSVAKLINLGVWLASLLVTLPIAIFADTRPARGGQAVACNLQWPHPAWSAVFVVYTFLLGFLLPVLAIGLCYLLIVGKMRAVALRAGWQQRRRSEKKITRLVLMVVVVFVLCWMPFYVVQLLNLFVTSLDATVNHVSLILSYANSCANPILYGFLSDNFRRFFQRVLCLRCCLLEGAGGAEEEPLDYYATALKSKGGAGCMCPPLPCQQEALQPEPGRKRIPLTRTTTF
Somatostatin receptor type 1, sequence (P30872 whole entry): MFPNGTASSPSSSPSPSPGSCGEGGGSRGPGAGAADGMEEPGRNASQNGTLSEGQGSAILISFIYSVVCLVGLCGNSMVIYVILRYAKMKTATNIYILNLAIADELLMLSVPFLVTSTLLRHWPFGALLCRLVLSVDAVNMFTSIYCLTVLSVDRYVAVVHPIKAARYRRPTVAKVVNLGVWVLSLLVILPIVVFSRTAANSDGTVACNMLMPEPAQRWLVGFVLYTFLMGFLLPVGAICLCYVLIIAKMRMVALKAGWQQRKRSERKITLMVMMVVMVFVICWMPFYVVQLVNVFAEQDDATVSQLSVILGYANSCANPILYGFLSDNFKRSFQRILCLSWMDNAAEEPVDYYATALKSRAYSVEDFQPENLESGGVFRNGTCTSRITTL
Somatostatin receptor type 5, sequence (P35346 whole entry): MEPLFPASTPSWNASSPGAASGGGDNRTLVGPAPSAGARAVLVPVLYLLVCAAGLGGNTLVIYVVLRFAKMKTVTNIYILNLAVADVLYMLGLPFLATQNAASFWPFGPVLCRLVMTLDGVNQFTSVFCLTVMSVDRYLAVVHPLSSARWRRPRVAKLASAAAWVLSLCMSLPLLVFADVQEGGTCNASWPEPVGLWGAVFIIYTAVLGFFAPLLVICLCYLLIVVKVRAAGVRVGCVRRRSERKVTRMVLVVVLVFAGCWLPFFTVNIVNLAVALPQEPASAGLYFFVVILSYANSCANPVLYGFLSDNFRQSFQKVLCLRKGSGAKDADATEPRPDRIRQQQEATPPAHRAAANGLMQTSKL
Somatostatin receptor type 2, sequence (P30874 whole entry): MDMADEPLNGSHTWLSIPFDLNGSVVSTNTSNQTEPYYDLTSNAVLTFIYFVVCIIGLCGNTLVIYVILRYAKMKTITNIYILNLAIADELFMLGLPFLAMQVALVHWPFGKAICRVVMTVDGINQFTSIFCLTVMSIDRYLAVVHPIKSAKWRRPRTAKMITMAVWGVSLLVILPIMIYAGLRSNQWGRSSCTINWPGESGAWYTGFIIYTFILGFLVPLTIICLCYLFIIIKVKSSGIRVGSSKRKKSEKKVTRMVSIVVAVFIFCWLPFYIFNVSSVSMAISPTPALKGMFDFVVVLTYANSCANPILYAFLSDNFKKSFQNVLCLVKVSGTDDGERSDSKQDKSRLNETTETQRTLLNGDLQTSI

On to `CC(C)[C@@H]1NC(=O)[C@H](CCCCN)NC(=O)[C@@H](Cc2c[nH]c3ccccc23)NC(=O)[C@H](Cc2ccc(O)cc2)NC(=O)[C@@H](NC(=O)[C@@H](N)Cc2ccc3ccccc3c2)CSSC[C@H](C(=O)N[C@@H](Cc2ccc3ccccc3c2)C(N)=O)NC1=O`, for which the IC50 at Somatostatin receptor is 35.3 nM.
On to `C[C@@H](O)[C@@H]1NC(=O)[C@H](CCCCN)NC(=O)[C@@H](Cc2c[nH]c3ccccc23)NC(=O)[C@H](Cc2ccc(O)cc2)NC(=O)[C@H](NC(=O)[C@H](N)Cc2ccc3ccccc3c2)CSSC[C@@H](C(=O)N[C@@H](Cc2ccc3ccccc3c2)C(N)=O)NC1=O`, for which the Ki in test [1] is 202 nM. Further, the IC50 worked out at 180000 nM against Somatostatin receptor, 1040 nM in test [2] and 605 nM in test [3].
On to `C[C@@H](O)[C@H](NC(=O)[C@@H]1CSSC[C@@H](NC(=O)[C@@H](N)Cc2ccccc2)C(=O)N[C@@H](Cc2cccnc2)C(=O)N[C@H](Cc2c[nH]c3ccccc23)C(=O)N[C@@H](CCCCN)C(=O)N[C@@H]([C@@H](C)O)C(=O)N1)C(N)=O`, for which the half-maximal inhibitory concentration (IC50) was found to be 934 nM in test [4], 905 nM against Somatostatin receptor, 1000 nM in test [2] and 1000 nM in test [3]. Further, the Ki in test [5] came out at 2360 nM; in test [1], 291 nM.
With `C[C@@H](O)[C@H](NC(=O)[C@@H]1CSSC[C@@H](NC(=O)[C@@H](N)Cc2ccc(O)cc2)C(=O)N[C@@H](Cc2cccnc2)C(=O)N[C@H](Cc2c[nH]c3ccccc23)C(=O)N[C@@H](CCCCN)C(=O)N[C@@H]([C@@H](C)O)C(=O)N1)C(N)=O`, the IC50 in test [4] was determined as 1380 nM; against Somatostatin receptor it was 98650 nM; in test [2], 1000 nM; in test [3], 1000 nM. In test [1], this molecule yielded a Ki of 1000 nM.
`CC(C)[C@@H]1NC(=O)[C@H](CCCCN)NC(=O)[C@@H](Cc2c[nH]c3ccccc23)NC(=O)[C@H](Cc2cccnc2)NC(=O)[C@H](NC(=O)[C@@H](N)Cc2ccc3ccccc3c2)CSSC[C@@H](C(=O)N[C@@H](Cc2cccc(-c3ccccc3)c2)C(N)=O)NC1=O`: at Somatostatin receptor, the IC50 amounted to 56 nM.
`CC(C)[C@@H]1NC(=O)[C@H](CCCCN)NC(=O)[C@@H](Cc2c[nH]c3ccccc23)NC(=O)[C@H](Cc2ccc(O)cc2)NC(=O)[C@H](NC(=O)[C@@H](N)Cc2ccc3ccccc3c2)CSSC[C@@H](C(=O)NC(C)(C)C)NC1=O` came in with an IC50 against Somatostatin receptor of 108600 nM.
Still for that read-out and setting: the value for `CC(C)[C@@H]1NC(=O)[C@H](CCCCN)NC(=O)[C@@H](Cc2c[nH]c3ccccc23)NC(=O)[C@H](Cc2ccc(O)cc2)NC(=O)[C@H](NC(=O)[C@@H](N)Cc2ccc(O)cc2)CSSC[C@@H](C(=O)N[C@H](Cc2ccc3ccccc3c2)C(N)=O)NC1=O` was 64.8 nM.
On to `CC(C)[C@@H]1NC(=O)[C@H](CCCCN)NC(=O)[C@@H](Cc2c[nH]c3ccccc23)NC(=O)[C@H](Cc2ccc(O)cc2)NC(=O)[C@H](NC(=O)[C@@H](N)Cc2ccc3ccccc3c2)CSSC[C@@H](C(=O)N[C@H](Cc2ccc3ccccc3c2)C(N)=O)NC1=O`, for which the IC50 in test [4] is 2280 nM; against Somatostatin receptor, 280 nM; in test [2] it was 1000 nM; in test [3], 1000 nM. Also, the Ki in test [5] worked out at 1250 nM; in test [1], 46.1 nM.
In turn, `CC(C)[C@@H]1NC(=O)[C@H](CCCCN)NC(=O)[C@@H](Cc2c[nH]c3ccccc23)NC(=O)[C@H](Cc2ccc(O)cc2)NC(=O)[C@H](NC(=O)[C@H](N)Cc2ccc3ccccc3c2)CSSC[C@H](C(=O)N[C@H](Cc2ccc3ccccc3c2)C(N)=O)NC1=O` returned an IC50 on Somatostatin receptor of 375 nM.
`CC(=O)N[C@@H](Cc1ccc2ccccc2c1)C(=O)N[C@@H]1CSSC[C@@H](C(=O)N[C@@H](Cc2ccc3ccccc3c2)C(N)=O)NC(=O)[C@H](C(C)C)NC(=O)[C@H](CCCCN)NC(=O)[C@@H](Cc2c[nH]c3ccccc23)NC(=O)[C@H](Cc2ccc(O)cc2)NC1=O` (Ac-[2Nal][dC]Y[dW]KVC[2Nal]-NH2; disulfide 2-7): the IC50 in test [4] came out at 144 nM; against Somatostatin receptor, 56.7 nM; in test [2] it was 1020 nM; in test [3] it was 1000 nM. Moreover, the Ki came out at 130 nM in test [5] and 48.2 nM in test [1].
Regarding `CC(C)[C@@H]1NC(=O)[C@H](CCCCN)NC(=O)[C@@H](Cc2c[nH]c3ccccc23)NC(=O)[C@H](Cc2cccnc2)NC(=O)[C@H](NC(=O)[C@@H](N)Cc2ccccc2)CSSC[C@@H](C(=O)N[C@@H](Cc2ccc3ccccc3c2)C(N)=O)NC1=O` (H-F[dC][3Pal][dW]KVC[2Nal]-NH2; disulfide 2-7), the IC50 in test [4] is 373 nM; against Somatostatin receptor, 58 nM; in test [2], 535 nM; in test [3], 1000 nM. Further, the Ki in test [5] worked out at 769 nM; in test [1] it was 123 nM.
On to `CC(C)[C@@H]1NC(=O)[C@H](CCCCN)NC(=O)[C@@H](Cc2c[nH]c3ccccc23)NC(=O)[C@H](Cc2c[nH]cn2)NC(=O)[C@H](NC(=O)[C@@H](N)Cc2ccc3ccccc3c2)CSSC[C@@H](C(=O)N[C@@H](Cc2ccc3ccccc3c2)C(N)=O)NC1=O` (H-[2Nal][dC]H[dW]KVC[2Nal]-NH2; disulfide 2-7), for which the IC50 in test [4] is 68 nM; at Somatostatin receptor, 53 nM; in test [2], 1000 nM; in test [3], 943 nM. Further, the Ki in test [5] came out at 501 nM; in test [1], 82.5 nM.
Molecule `CC(C)[C@@H]1NC(=O)[C@H](CCCCN)NC(=O)[C@@H](Cc2c[nH]c3ccccc23)NC(=O)[C@H](Cc2ccc(O)cc2)NC(=O)[C@H](NC(=O)[C@@H](N)Cc2ccc3ccccc3c2)CSSC[C@@H](C(=O)N[C@@H](Cc2ccc(O)cc2)C(N)=O)NC1=O` (H-[2Nal][dC]Y[dW]KVCY-NH2; disulfide 2-7) came in with an IC50 at Somatostatin receptor of 50 nM.
Regarding `CC(C)[C@@H]1NC(=O)[C@H](CCCCN)NC(=O)[C@@H](Cc2c[nH]c3ccccc23)NC(=O)[C@H](Cc2cccnc2)NC(=O)[C@H](NC(=O)[C@@H](N)Cc2ccc3ccccc3c2)CSSC[C@@H](C(=O)N[C@@H](Cc2ccc3ccccc3c2)C(N)=O)NC1=O` (H-[2Nal][dC][3Pal][dW]KVC[2Nal]-NH2; disulfide 2-7), the IC50 in test [4] came out at 171 nM; against Somatostatin receptor, 15.1 nM; in test [2], 506 nM; in test [3] it was 1000 nM. Also, the Ki was found to be 524 nM in test [5] and 75.9 nM in test [1].
Take `CC(C)[C@H](NC(=O)[C@H](CCCCN)NC(=O)[C@@H](Cc1c[nH]c2ccccc12)NC(=O)[C@H](Cc1ccc(O)cc1)NC(=O)[C@@H](Cc1ccc(Cl)cc1)NC(=O)[C@@H](N)Cc1ccc2ccccc2c1)C(=O)N[C@@H](Cc1ccccc1)C(=O)N[C@H](C(N)=O)[C@@H](C)O` (H-[2Nal][dPhe(4-Cl)]Y[dW]KVFT-NH2): the IC50 in test [4] was determined as 1130 nM; at Somatostatin receptor, 3030 nM; in test [2], 1000 nM; in test [3] it was 2840 nM. In addition, the Ki came out at 1840 nM in test [5] and 706 nM in test [1].
Consider `CC(C)[C@H](NC(=O)[C@H](CCCCN)NC(=O)[C@@H](Cc1c[nH]c2ccccc12)NC(=O)[C@H](Cc1ccc(O)cc1)NC(=O)[C@@H](Cc1ccc(Cl)cc1)NC(=O)[C@H](N)Cc1ccc2ccccc2c1)C(=O)N[C@@H](Cc1ccccc1)C(=O)N[C@H](C(N)=O)[C@@H](C)O` (H-[d2Nal][dPhe(4-Cl)]Y[dW]KVFT-NH2), for which the IC50 in test [4] was 89.9 nM; against Somatostatin receptor, 3960 nM; in test [2] it was 1000 nM; in test [3], 1000 nM. The Ki in test [5] amounted to 21.6 nM; in test [1], 144 nM.
`CC(C)[C@@H]1NC(=O)[C@H](CCCCN)NC(=O)[C@@H](Cc2c[nH]c3ccccc23)NC(=O)[C@H](Cc2ccc(O)cc2)NC(=O)[C@H](NC(=O)[C@H](N)Cc2ccc(-c3ccccc3)cc2)CSSC[C@@H](C(=O)N[C@@H](Cc2ccc3ccccc3c2)C(N)=O)NC1=O` (H-[dBip][dC]Y[dW]KVC[2Nal]-NH2; disulfide 2-7): the IC50 in test [4] came to 466 nM; against Somatostatin receptor, 810 nM; in test [2], 1440 nM; in test [3], 1000 nM. Also, the Ki came to 243 nM in test [5] and 793 nM in test [1].
Take `CC(C)[C@@H]1NC(=O)[C@H](CCCCN)NC(=O)[C@@H](Cc2c[nH]c3ccccc23)NC(=O)[C@H](Cc2ccc(O)cc2)NC(=O)[C@@H](NC(=O)[C@H](N)Cc2ccc3ccccc3c2)CSSC[C@H](C(=O)N[C@@H](Cc2ccc3ccccc3c2)C(N)=O)NC1=O` (stereo in doubt; 23): the IC50 in test [4] was found to be 292 nM; at Somatostatin receptor, 1360 nM; in test [2] it was 494 nM; in test [3], 312 nM. In addition, the Ki stood at 744 nM in test [5] and 68.5 nM in test [1].
